Consider one compound from ChEMBL document CHEMBL5150073, “Photocaged DNA-Binding Photosensitizer Enables Photocontrol of Nuclear Entry for Dual-Targeted Photodynamic Therapy” (J Med Chem, 2022).

The structures appear in SMILES notation. pKd: −log10 of the molar value. Activity calls are given as the source filed them. No cut-off for these calls is given here.

In data set [1] the test system is MCF7. The experiment in a line: Photocytotoxicity against human MCF7 cells cultured as […] spheroids assessed as tumor spheroid shrinkage at 10 uM incubated for 1 hr followed by washout and irradiation with 480 nm 2.3 J/cm^2 light for 15 mins with 8 J/cm^2 UV irradiation for 5 mins and incubated overnight by cell viability imaging kit based assay. Format: functional. The method, boiled down:
(§1)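 MCF7 spheroids (~300 μm) grown in ultralow-attachment plates. Compound added to medium at 10 μM final for 1 h, then illuminated: 480 nm (15 min, 2.3 J cm⁻²), 480 nm plus UV (5 min, 8.0 J cm⁻²), or UV only. After overnight incubation, stained with a live/dead imaging kit; dead-cell green mean intensity and spheroid diameter assessed.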

Data set [2] in a line: Stability of compound in human MCF7 cells assessed as esterase-mediated 3-bromo-2-(4-carbamimidoylphenyl)-1H-indole-6-carboxamidine release by measuring cyan fluorescence at 2 uM incubated for 1 hr followed by compound washout and further incubated for 1 hr on heated microscopic stage by DAPI filter based fluorescence analysis. Format: ADME, cell-based. The note with it: mcf7, 1 h. The method, boiled down:
(§2)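 Cells incubated with compound (2 μM) for 1 h, washed once with PBS, then kept a further 1 h in the dark on a heated microscope stage. Nuclear cyan fluorescence imaged with the DAPI filter set at 0 h and 2 h time points.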

The subject of data set [3] is MCF7. Nature of the data set: Photocytotoxicity against human MCF7 cells assessed as reduction in cell viability incubated for 1 hr followed by washout and irradiation with 480 nm 2.3 J/cm^2 light for 15 mins with 8 J/cm^2 UV irradiation for 5 mins and measured after 24 hrs by MTT assay. As to conditions: MCF7, light or radiation study. It counts as functional. The method, boiled down:
(§3)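 Cells (MCF7, A549, HeLa) incubated 1 h with compound (BB probes 0–32 μM, Br-DAPI 0–64 μM) and washed once. Light arms: 480 nm (15 min, 2.3 J cm⁻²) with or without UV (5 min, 8.0 J cm⁻²), or UV only; dark controls unilluminated. Cells kept overnight in growth medium, then MTT read 24 h post-treatment. CC50 taken relative to untreated cells. n = 3.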
(Tetrazolium assays rely on reduction of a dye to a coloured formazan, in cell work by metabolically active cells.)

The test system of data set [4] is MCF7. The experiment in a line: Induction of ROS production in human MCF7 cells assessed as increase in green fluorescence signal at 3 uM irradiated with 480 nm 2.3 J/cm^2 light for 15 mins with 16 J 780 nm 2P laser light for 10 seconds by DCFH2-DA probe based analysis. Format: functional, cell-based. The method, boiled down: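 MCF7 cells given compound at 3 μM and DCFH2DA (10 μM). Uncaged by 480 nm illumination (15 min, 2.3 J cm⁻²). DCF fluorescence imaged before and after 780 nm two-photon laser exposure (10 s, 16 J).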

Data set [5] deals with MCF7. The experiment in a line: Photorelease activity in human MCF7 cells assessed as wintergreen release by measuring bright green fluorescence in nucleus at 3 uM incubated for 1 hr followed by illumination with 1.6 J/cm^2 for 10 mins by EGFP filter based analysis. As to conditions: mcf7, 1.167 h, time 70 min. It counts as ADME, cell-based. The method, boiled down: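 MCF7 cells given compound (3 μM) for 1 h, washed once with PBS, imaged. DAPI filter set (ex 350–405, em 415–470 nm) used for Br-DAPI cyan signal; EGFP filter set (ex 450–495, em 500–550 nm) used for WinterGreen green signal. Cells imaged dark, then after 480 nm illumination (10 min, 1.6 J cm⁻²).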

Data set [6] relates to MCF7. The experiment in a line: Photocytotoxicity against human MCF7 cells cultured as 3D spheroids assessed as fold reduction in diameter of tumor spheroid size at 10 uM incubated for 1 hr followed by washout and irradiation with 480 nm 2.3 J/cm^2 light for 15 mins with 8 J/cm^2 UV irradiation for 5 mins and incubated overnight by cell viability imaging kit based assay.
A short description of data set [7]: Stability of compound in human HeLa cells assessed as esterase-mediated 3-bromo-2-(4-carbamimidoylphenyl)-1H-indole-6-carboxamidine release by measuring cyan fluorescence at 2 uM incubated for 1 hr followed by compound washout and further incubated for 1 hr on heated microscopic stage by DAPI filter based fluorescence analysis. Format: ADME, cell-based. The method, boiled down:
as §2

Data set [8] concerns MCF7. Nature of the data set: Photocytotoxicity against human MCF7 cells cultured as […] spheroids assessed as cell death by measuring increase in green fluorescence at 10 uM incubated for 1 hr followed by washout and irradiation with 480 nm 2.3 J/cm^2 light for 15 mins with 8 J/cm^2 UV irradiation for 5 mins and incubated overnight by cell viability imaging kit based assay. Format: functional. In a few lines:
as §1

The subject of data set [9] is MCF7. Nature of the data set: Photocytotoxicity against human MCF7 cells assessed as cell death by measuring increase in green fluorescence incubated for 1 hr followed by washout and irradiated with 480 nm 2.3 J/cm^2 light for 15 mins with 48 J 780 nm 2P laser light for 30 seconds and further incubated for 2 hrs by cell viability imaging kit based assay. Format: functional. As to conditions: dose 0-8 µM, DDE = dose-dependent effect. In a few lines:
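MCF7 cells given compound at 4 μM. Illuminated with 480 nm light (15 min, 2.3 J cm⁻²) plus 780 nm two-photon laser (30 s, 48 J). Stained 2 h later with a live/dead imaging kit: green dead-cell stain (EGFP filter), blue total-cell stain (DAPI filter). n = 3.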

In data set [10] the test system is Calf thymus DNA. The experiment in a line: Binding affinity to calf thymus DNA assessed as fold change in fluorescence quenching of 3-bromo-2-(4-carbamimidoylphenyl)-1H-indole-6-carboxamidine. It counts as nucleic-acid assay. As to conditions: Bos taurus.
The nature of data set [11]: Selectivity index, ratio of CC50 for photocytotoxicity against human HeLa cells irradiated with 480 nm 2.3 J/cm^2 light to CC50 for photocytotoxicity against human HeLa cells irradiated with 480 nm 2.3 J/cm^2 light and 8 J/cm^2 UV irradiation. Format: functional. In a few lines: as §3
Data set [12] is described as follows: Selectivity index, ratio of CC50 for photocytotoxicity against human MCF7 cells irradiated with 480 nm 2.3 J/cm^2 light to CC50 for photocytotoxicity against human MCF7 cells irradiated with 480 nm 2.3 J/cm^2 light and 8 J/cm^2 UV irradiation. It counts as functional. The method, boiled down:
as §3

Data set [13] in a line: Photorelease activity in PBS at pH 7.4 assessed as wintergreen release at 50 uM in presence of CT-DNA illuminated with 3.1 J/cm^2 480 nm illumination for 20 mins by RP-HPLC analysis. It counts as functional. In a few lines:
(§4)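 Samples at 50 μM in PBS pH 7.4 were either kept 3 h at 37 °C in the dark or illuminated 20 min at 480 nm (450–495 nm filter, 3.1 J cm⁻²). Analysed by RP-HPLC on a C18 analytical column with absorbance at 345 nm; retention times recorded. n = 2 independent samples.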

A short description of data set [14]: Drug uptake in human MCF7 cells cultured as […] spheroids assessed as increase in green fluorescence in nuclear background at 10 uM incubated overnight under dark condition by DAPI filter based fluorescence analysis. It counts as ADME, cell-based. The note with it: mcf7, 10 µM.
In data set [15] the test system is Calf thymus DNA. The experiment in a line: Binding affinity to calf thymus DNA assessed as dissociation constant by fluorescence based analysis. Format: nucleic-acid assay, Bos taurus. In a few lines:
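Fluorescence titration: compound at 20 μM in PBS pH 7.4, calf thymus DNA added in 10 μM steps until emission plateaued (~60 μM). Excitation 345 nm, emission 350–650 nm. KD obtained by fitting a one-site total saturation binding model (nonspecific binding proportional to ligand). Triplicate independent samples.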

The nature of data set [16]: Photorelease activity in PBS at pH 7.4 assessed as 3-bromo-2-(4-carbamimidoylphenyl)-1H-indole-6-carboxamidine release by measuring increase in fluorescence intensity at 50 uM in presence of CT-DNA incubated for 3 hrs under dark condition by RP-HPLC analysis. It counts as functional. In a few lines: as §4

For `CC1=CC(C)=[N+]2C1=C(COC(=O)/N=C(\N)c1ccc3c(Br)c(-c4ccc(C(=N)N)cc4)[nH]c3c1)c1c(C)cc(C)n1[B-]2(C)C`, the outcome in data set [1], in data set [4], in data set [6] and in [8] was Active. Further, the Stability entry in data set [2] and in data set [7] was “Stable” throughout. Also, the CC50 – broadly, the concentration that lowers cell viability or growth by half – in data set [3] worked out at 0.47 µM. The Drug metabolism entry is “Metabolite_Notdetected” in data set [5], “Metabolite not detected” in data set [13] and “Metabolite not detected” in data set [16]. Also, the Activity result in [9] was “Dde”. Moreover, the fold change (FC) in data set [10] amounted to 4. Also, the Ratio in [11] is on record as 2.2; in data set [12], 8.5. For the same compound, the Drug uptake entry in [14] is recorded as “Active”. The pKd (as a rule, −log10 of the Kd, conventionally taken in molar units) in data set [15] was 5.22.
